# Laboratory results: ChEMBL document CHEMBL1142384, “Gamma-carboline derivatives with anti-bovine viral diarrhea virus (BVDV) activity” (Bioorg Med Chem, 2008)
# How the values were obtained:
# [1] = test system: Bovine viral diarrhea virus 1; assay: Antiviral activity against BVDV infected in MDBK cells assessed as reduction in viral induced cell destruction by MTT assay; assay type: functional, organism-based; settings: Bovine viral diarrhea virus isolates and strains
# Summary of the method: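 BVDV (Nose strain) infected MDBK cells (1 × 10^4 cells/well) at multiplicity of infection 0.01. Cells incubated at 37 °C with various compound concentrations for 3 days. Viability of infected cells read by MTT.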
# [2] = Cytotoxicity against mock-infected MDBK cells by LDH method; assay type: cell-based, Bos taurus; settings: cattle
# Summary of the method: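 Mock-infected MDBK cells (1 × 10^4 cells/well) incubated at 37 °C with various compound concentrations for 3 days. Viability measured by the LDH method.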
# HL-60 = assay: Growth inhibition of human HL60 cells; assay type: functional, cell-based
# [3] = Selectivity index, ratio of CC50 for MDBK cells to EC50 for BVDV infected in MDBK cells; assay type: functional
# Summary of the method: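 MDBK cells (1 × 10^4/well) were infected with BVDV Nose strain at MOI 0.01, or mock-infected, and held at 37 °C with various compound concentrations for 3 days. EC50 was taken from the reduction of virus-induced cell destruction, measured as MTT viability of infected cells. CC50 was taken from the reduction of viable cell number, measured by LDH in mock-infected cells. SI = CC50/EC50.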
SMILES,EC50 [1] [µM],CC50 [2] [µM],IC50 (HL-60) [µM],Ratio CC50/EC50 [3]
c1ccc2c(c1)[nH]c1ccncc12,2,40,11.4,
c1ccc2c(c1)[nH]c1cccnc12,> 100,> 100,,
CCn1c2ccccc2c2cnccc21,2,29,,
Cc1nccc2[nH]c3ccccc3c12,0.58,9.7,15.3,16.7
Cn1c2ccccc2c2cnccc21,0.26,29,,111.5
c1ccc2c(c1)[nH]c1ncccc12,93,> 100,,
Cc1cccc2c1[nH]c1ccncc12,1.7,24,,14.1
Cc1cc2[nH]c3ccccc3c2cn1,2.2,70,,31.8
CCCn1c2ccccc2c2cnccc21,8.2,26,,
CC(C)n1c2ccccc2c2cnccc21,11,30,,
Cc1ccc2c(c1)[nH]c1ccncc12,1.1,24,,21.8
Cc1ccc2[nH]c3ccncc3c2c1,3,12,,4
c1ccc(Cn2c3ccccc3c3cnccc32)cc1,8.7,11,,
CCCCn1c2ccccc2c2cnccc21,9.2,14,,
Cc1cccc2[nH]c3ccncc3c12,1.2,16,,13.3
CCCCCCn1c2ccccc2c2cnccc21,> 7.4,7.4,,
Cn1ccc2nc3ccccc3c-2c1,4.3,65,,15.1
Cc1cncc2c1[nH]c1ccccc12,0.55,21,,38.2
CCN(CC)CCn1c2ccccc2c2cnccc21,8.9,10,,
c1ccc2c(c1)[nH]c1ccccc12 [CARBAZOLE],64,> 100,,
c1ccc2c(c1)oc1ccccc12 [DIBENZOFURAN],58,> 100,,
c1ccc2c(c1)Cc1ccccc1-2 [FLUORENE],71,> 100,,
c1ccc2c(c1)[nH]c1cnccc12 [NORHARMANE],8.8,78,,
